The record followed here is ChEMBL document CHEMBL1142827, “The identification and optimization of a N-hydroxy urea series of flap endonuclease 1 inhibitors” (Bioorg Med Chem Lett, 2005).

Format in all cases: functional, Homo sapiens
In experiment [1] the test system is T-24. As to the kind of experiment: Percent of viable cells by survival assay (colony forming) in T24 bladder carcinoma cells at 3 uM in the presence of 200 uM MMS. The procedure, abridged:
(§1)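 Colony-forming survival assay in T24 bladder carcinoma cells. Compound was given alongside DMSO alone or methyl methanesulfonate (MMS) at 110, 150 or 200 μM. Survival is expressed relative to the DMSO-only control, set at 100. Values are the average of two independent experiments.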

The test system of experiment [2] is T-24. The experiment is described as follows: Percent of viable cells by survival assay (colony forming) in T24 bladder carcinoma cells at 1 uM in the presence of 150 uM MMS. The procedure, abridged: as §1
Experiment [3] concerns T-24. As to the kind of experiment: Percent of viable cells by survival assay (colony forming) in T24 bladder carcinoma cells at 3 uM in the presence of 110 uM MMS. The procedure, abridged: as §1
Experiment [4] concerns T-24. As to the kind of experiment: Percent of viable cells by survival assay (colony forming) in T24 bladder carcinoma cells at 3 uM in the presence of 150 uM MMS. In short, it runs like this:
as §1

Experiment [5] deals with T-24. The experiment is described as follows: Percent of viable cells by survival assay (colony forming) in T24 bladder carcinoma cells at 1 uM in the presence of 200 uM MMS. The procedure, abridged:
as §1

Experiment [6] relates to T-24. As to the kind of experiment: Percent of viable cells by survival assay (colony forming) in T24 bladder carcinoma cells at 1 uM in the presence of DMSO. The procedure, abridged:
as §1

Experiment [7] has as its system T-24. As to the kind of experiment: Percent of viable cells by survival assay (colony forming) in T24 bladder carcinoma cells at 1 uM in the presence of 110 uM MMS. In short, it runs like this:
as §1

In experiment [8] the test system is T-24. The experiment is described as follows: Percent of viable cells by survival assay (colony forming) in T24 bladder carcinoma cells at 3 uM in the presence of DMSO. The procedure, abridged:
as §1

Consider `COc1cc(Cn2c(=O)n(O)c(=O)c3c(C)csc32)cc2c1OCO2`, for which the Viable cells in the experiment on T-24 [1] is reported as 0%; in the experiment on T-24 [2], 12%; with T-24 [3], 11%; in the experiment with T-24 [4] it was 6%; with T-24 [5], 2%; in the experiment with T-24 [6] it was 100%. The results for the Viable cells with T-24 [7] and with T-24 [8] were 24% and 86%, respectively.

Turning to `O=c1c2sccc2n(CC2COc3ccccc3O2)c(=O)n1O` (stereo unspecified), the Viable cells with T-24 [1] worked out at 4%; in the experiment on T-24 [2], 6%; in the experiment with T-24 [3], 11%; in the experiment with T-24 [4], 5%; with T-24 [5], 4%; with T-24 [6], 96%. The Viable cells in the experiment on T-24 [7] was determined as 18%; with T-24 [8] it was 87%.
